# Results: PubChem BioAssay AID624013 (Broad Institute, 2012)
# Several values for one entry are separate records, joined by “and”; a condition that tells them apart may be missing. Equal entries are not always repeated. Activity calls are given as the source filed them.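 The calls were made as follows: active = compounds whose fitted growth inhibition curve reaches half effect at or below twice the top tested dose; inconclusive = flat inhibition between 30 and 70 percent, or poor fit; inactive = the rest.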
# System: Candida glabrata growth, glucose medium, OD600, 48 h
# Assay: glucose-fed Candida glabrata growth inhibitors – glucose medium, plate reader, dry powder, set 4, dose response (AID 624013)
# Settings: not given
# How it was run: (§1)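 System: Candida glabrata yeast cells, whole organism / Control set: amphotericin B 10 µM, positive / Signal: optical density at 600 nm (absorbance) / Buffer or medium: CSM-glucose medium / Schedule: compound exposure 48 h at 30 °C, static, humidified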
row,Compound,AC50 [µM]
1,CC1/C=C/C=C\C=C\C=C\C=C\C=C\C=C\C(O[C@H]2OC(C)C(O)C(N)C2O)CC2OC(O)(CC(O)CC(O)C(O)CCC(O)CC(O)CC(=O)OC(C)C(C)C1O)CC(O)C2C(=O)O (stereo partly drawn),2.12

# System: not listed separately
# Assay: as above
# Settings: Candida glabrata growth, glucose medium, OD600, 48 h; at 3 µM (top of the series)
# How it was run: as §1
row,Compound,"activity change, negative = inhibition"
1,CCOC(=O)N1C(=O)C2(CCCCC2)N(c2ccccc2)C1=S,-11.8% (inactive)
2,C/C=C/[C@@H]1[C@H]2C[C@@H](C)CC[C@@H]2C(C)=C[C@H]1C(=O)c1c(O)c(-c2ccc(O)cc2)c[nH]c1=O,-2.31% (inactive)
3,CCOC(=O)N1C(=O)C2(CCCCC2)N(c2cccc(C)c2)C1=S,-14.7% (inactive)
4,CCOC(=O)N1C(=O)C2(CCCCC2)N(c2ccc(Cl)cc2)C1=S,-19.6% (inactive)
5,CCOC(=O)N1C(=O)C2(CCCCC2)N(c2ccc(F)cc2)C1=S,-16.3% (inactive)
6,CCOC(=O)N1C(=O)C2(CCCCC2)N(c2ccc(C#N)cc2)C1=S,-17% (inactive)
7,CCOC(=O)N1C(=O)C2(CCCCC2)N(c2ccc(C)cc2)C1=S,-13.3% (inactive) and -16.5% (inactive)
